According to publication PMC3114295 (Pain, 2011):

What was measured:
EP24.15 = details: read-out: Ki for inhibiting EP24.15; cited from earlier work
[1] = prolonged incubation in various tissues; cited from earlier work
male Sprague Dawley rats = assay: Bradykinin-induced thermal hyperalgesia, paw withdrawal latency; assay type: in vivo; details: rat hindpaw i.pl., JA-2 5 μM 25 μl 30 min before BK 0.1 μM 25 μl; n=6-10
How it was run: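 Male Sprague-Dawley rats (200-250 g), tested in the light phase after 30 min acclimation. Blinded Hargreaves thermal latency, with baseline set near 10 s and a 20 s cutoff, taken as the mean of triplicate readings at least 30 s apart. Intraplantar s.c. vehicle (50% DMSO/0.9% saline) or test compound (5 μM), 25 μl; latency read 30 min later. BK (0.1 or 1 μM, 25 μl) then injected into the same paw; latency read at 5 min.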

EP24.16 = details: EP24.15 preferentially over EP24.16; cited from earlier work
[2] = cited from earlier work

In the case of C[C@H](NC(CCc1ccccc1)C(=O)O)C(=O)NC(C)(C)C(=O)N[C@@H](Cc1ccc(O)cc1)C(=O)Nc1ccc(C(=O)O)cc1 (stereo partly drawn) [JA-2], the Ki (EP24.15) is listed as 23 nM, the “retention of activity after incubation in tissues (stability)” value [1] is listed as “retains its activity after prolonged incubation in various tissues” and the “effect on response to sub-threshold BK (0.1 μM), thermal hyperalgesia” value (male Sprague Dawley rats) is listed as “resulted in a nociceptive response”. The “times more potent at inhibiting EP24.15 than EP24.16 (selectivity)” value (EP24.16) was 20-30 fold.

In the case of “N-[1-(R,S)-carboxy-3-phenylpropyl]-Ala-Ala-Tyr-p-aminobenzoate [cFP]”, the “potentiation of antinociceptive effects of co-administered opioid peptides” value ([2]; co-administered with Met-enkephalin-Arg-Gly-Leu and dynorphin A1-8) is listed as “potentiate the antinociceptive effects” and the antinociception ([2]; intracerebroventricular administration, time and dose-dependent) is listed as “significant antinociception”.
